{"source": "ChEMBL document CHEMBL1157394", "about": "“Absolute configuration and antimicrobial activity of acylhomoserine lactones” (2008)", "assay_type_in_all_cases": "functional", "key": {"Bacillus cereus": {"tested_on": "Bacillus cereus", "assay": "Antimicrobial activity against Bacillus cereus CCT 4060 after 24 hrs by MTT method", "in_short": "(§1)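 Strain grown on solid nutrient broth slants at 30 °C for 24 h, then suspended in sterile water to 3 × 10⁸ cells/mL (McFarland). Suspension diluted into Mueller-Hinton medium in 96-well plates. Samples started from 1000 µg/mL stock in 20% aqueous DMSO and serially diluted twofold. Incubated 30 °C, 24 h; 0.025% MTT added. Purple wells scored as growth, yellow as inhibition. Run in duplicate; concentration range for growth inhibition reported.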"}, "Bacillus subtilis": {"tested_on": "Bacillus subtilis", "assay": "Antimicrobial activity against Bacillus subtilis CCT 0089 after 24 hrs by MTT method", "in_short": "as §1"}, "Staphylococcus aureus": {"tested_on": "Staphylococcus aureus", "assay": "Antimicrobial activity against Staphylococcus aureus CCT 1295 24 hrs by MTT method", "in_short": "as §1"}}, "note": "The source made the active and inactive calls. No cut-off for these calls is given here."}
{"smiles": "CCCCCC(=O)CC(=O)NC1CCOC1=O", "note": "(racemic)", "values": [{"measurement": "Activity", "setting": "Bacillus cereus", "value": 62.5, "unit": "µg/mL"}, {"measurement": "Activity", "setting": "Bacillus subtilis", "value": 62.5, "unit": "µg/mL"}, {"measurement": "Activity", "setting": "Staphylococcus aureus", "value": 500, "unit": "µg/mL"}]}
{"smiles": "CCCCCCCCCC(=O)CC(=O)NC1CCOC1=O", "note": "(racemic)", "values": [{"measurement": "Activity", "setting": "Bacillus cereus", "value": 125, "unit": "µg/mL"}, {"measurement": "Activity", "setting": "Bacillus subtilis", "value": 125, "unit": "µg/mL"}, {"measurement": "Activity", "setting": "Staphylococcus aureus", "value": 500, "unit": "µg/mL"}]}
{"smiles": "CCCCCCC(=O)NC1CCOC1=O", "note": "(racemic)", "values": [{"measurement": "Activity", "setting": "Bacillus cereus", "value": "inactive"}, {"measurement": "Activity", "setting": "Bacillus subtilis", "value": 500, "unit": "µg/mL"}, {"measurement": "Activity", "setting": "Staphylococcus aureus", "value": "inactive"}]}
{"smiles": "CCCCCCCCCCCC(=O)CC(=O)NC1CCOC1=O", "note": "(racemic)", "values": [{"measurement": "Activity", "setting": "Bacillus cereus", "value": 500, "unit": "µg/mL"}, {"measurement": "Activity", "setting": "Bacillus subtilis", "value": 250, "unit": "µg/mL"}, {"measurement": "Activity", "setting": "Staphylococcus aureus", "value": 500, "unit": "µg/mL"}]}
{"smiles": "O=C(N[C@H](CO)[C@H](O)c1ccc([N+](=O)[O-])cc1)C(Cl)Cl", "note": "[CHLORAMPHENICOL]", "values": [{"measurement": "Activity", "setting": "Bacillus cereus", "value": 3.91, "unit": "µg/mL"}, {"measurement": "Activity", "setting": "Bacillus subtilis", "value": 3.91, "unit": "µg/mL"}, {"measurement": "Activity", "setting": "Staphylococcus aureus", "value": 7.81, "unit": "µg/mL"}]}
